Experimental data taken from ChEMBL document CHEMBL4359826, “Preparation of bivalent agonists for targeting the mu opioid and cannabinoid receptors” (Eur J Med Chem, 2019).
pEC50, pKi: −log10 of the molar value. Calls of active or inactive are those of the source.

Tests used:
Rattus norvegicus [1] = test: Effect on nociception of the contralateral paw in rat model of sodium iodoacetate-induced osteoarthritis paw withdrawal threshold in early phase at 20 ug administered as intrathecal injection measured up to 45 mins by Von Frey test (reference value: 44 +/- 2.4 g); assay type: organism-based; settings: in vivo, icv_or_intrathecal, 0.75 h
Rattus norvegicus [2] = test: Effect on nociception of the contralateral paw in rat model of sodium iodoacetate-induced osteoarthritis paw withdrawal threshold in late phase at 20 ug administered as intrathecal injection measured after 60 to 90 mins by Von Frey test (reference value: 43 +/- 3.4 g); assay type: organism-based; settings: in vivo, icv_or_intrathecal
Rattus norvegicus [3] = test: Antiallodynic activity in sodium iodoacetate-induced rat model of osteoarthritis assessed as increase in maximum effect in early phase at 20 ug administered as intrathecal injection measured up to 45 mins by Von Frey test; assay type: functional, organism-based
Rattus norvegicus [4] = test: Antiallodynic activity in sodium iodoacetate-induced rat model of osteoarthritis assessed as reduction in maximum effect in late phase at 20 ug administered as intrathecal injection measured up to 60 to 90 mins by Von Frey test; assay type: functional, organism-based
Cannabinoid receptor [5] = target: T1, Cannabinoid receptor (Rattus norvegicus, UniProt Q9QZN9+P20272); test: Displacement of [3H]JWH-018 from CB1R/CB2R in Wistar rat brain membranes after 60 mins by liquid scintillation analysis; assay type: cell membranes
Mu-type opioid receptor [6] = target: T2, Mu-type opioid receptor (Rattus norvegicus, UniProt P33535); test: Displacement of [3H]DAMGO from MOR in Wistar rat brain membranes after 60 mins by liquid scintillation analysis; assay type: cell membranes
T2 sequence (P33535 whole entry): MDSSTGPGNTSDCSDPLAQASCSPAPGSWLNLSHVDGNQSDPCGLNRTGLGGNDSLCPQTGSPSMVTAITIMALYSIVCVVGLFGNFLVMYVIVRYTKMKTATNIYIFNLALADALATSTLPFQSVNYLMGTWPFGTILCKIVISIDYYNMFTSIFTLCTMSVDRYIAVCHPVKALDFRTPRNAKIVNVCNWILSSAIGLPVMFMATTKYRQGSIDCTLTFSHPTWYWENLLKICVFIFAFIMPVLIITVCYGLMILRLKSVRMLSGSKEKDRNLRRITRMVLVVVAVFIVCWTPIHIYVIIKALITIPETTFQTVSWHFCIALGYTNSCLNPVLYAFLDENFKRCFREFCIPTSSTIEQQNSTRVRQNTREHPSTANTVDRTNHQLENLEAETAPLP

[7] = target: Kappa-type opioid receptor (Cavia porcellus, UniProt P41144); assay type: cell membranes, Brain, Membranes
Kappa-type opioid receptor, sequence (P41144 whole entry): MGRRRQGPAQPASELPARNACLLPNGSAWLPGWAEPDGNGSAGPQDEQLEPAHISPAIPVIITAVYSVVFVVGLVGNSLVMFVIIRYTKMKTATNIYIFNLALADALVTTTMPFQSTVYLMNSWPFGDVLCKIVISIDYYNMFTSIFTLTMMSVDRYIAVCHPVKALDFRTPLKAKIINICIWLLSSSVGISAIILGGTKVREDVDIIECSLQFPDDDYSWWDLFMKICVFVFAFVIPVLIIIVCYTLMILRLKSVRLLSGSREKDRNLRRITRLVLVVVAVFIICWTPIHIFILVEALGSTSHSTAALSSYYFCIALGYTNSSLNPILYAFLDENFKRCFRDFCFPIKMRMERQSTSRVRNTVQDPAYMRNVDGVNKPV

Cannabinoid receptor [8] = target: T1, Cannabinoid receptor; assay type: cell membranes, Wistar, Brain, Membranes
[9] = Agonist activity at MOR/CB1R/CB2R receptor in Wistar rat brain membranes after 60 mins by [35S]-GTPgammaS binding assay; assay type: cell membranes
Rattus norvegicus [10] = test: Effect on nociception of the contralateral paw in rat model of sodium iodoacetate-induced osteoarthritis assessed as paw withdrawal threshold in early phase at 7 ug administered as intrathecal injection measured up to 45 mins by Von Frey test (reference value: 44 +/- 2.4 g); assay type: ADME, organism-based; settings: in vivo, icv_or_intrathecal, 0.75 h
Rattus norvegicus [11] = test: Effect on nociception of the contralateral paw in rat model of sodium iodoacetate-induced osteoarthritis assessed as paw withdrawal threshold in late phase at 7 ug administered as intrathecal injection measured after 60 to 90 mins by Von Frey test (reference value: 43 +/- 3.4 g); assay type: ADME, organism-based; settings: in vivo, icv_or_intrathecal
Rattus norvegicus [12] = test: Antiallodynic activity in sodium iodoacetate-induced rat model of osteoarthritis assessed as increase in maximum effect in early phase at 7 ug administered as intrathecal injection measured up to 45 mins by Von Frey test; assay type: functional, organism-based
Mu-type opioid receptor [13] = target: T2, Mu-type opioid receptor; test: Agonist activity at MOR in Wistar rat brain membranes after 60 mins by [35S]-GTPgammaS binding assay; assay type: functional, cell membranes
Rattus norvegicus [14] = organism: Rattus norvegicus; settings: Wistar, Brain, Membranes, at 10 µM
[15] = target: T3, Cannabinoid receptor (Rattus norvegicus) (UniProt Q9QZN9+P20272); test: (§1) Displacement of [3H]JWH-018 from CB1R/CB2R in Wistar rat brain membranes assessed as dissociation rate constant at 10 uM by liquid scintillation analysis; assay type: cell membranes
T3 sequence (P20272 whole entry, looked up, one chain of several): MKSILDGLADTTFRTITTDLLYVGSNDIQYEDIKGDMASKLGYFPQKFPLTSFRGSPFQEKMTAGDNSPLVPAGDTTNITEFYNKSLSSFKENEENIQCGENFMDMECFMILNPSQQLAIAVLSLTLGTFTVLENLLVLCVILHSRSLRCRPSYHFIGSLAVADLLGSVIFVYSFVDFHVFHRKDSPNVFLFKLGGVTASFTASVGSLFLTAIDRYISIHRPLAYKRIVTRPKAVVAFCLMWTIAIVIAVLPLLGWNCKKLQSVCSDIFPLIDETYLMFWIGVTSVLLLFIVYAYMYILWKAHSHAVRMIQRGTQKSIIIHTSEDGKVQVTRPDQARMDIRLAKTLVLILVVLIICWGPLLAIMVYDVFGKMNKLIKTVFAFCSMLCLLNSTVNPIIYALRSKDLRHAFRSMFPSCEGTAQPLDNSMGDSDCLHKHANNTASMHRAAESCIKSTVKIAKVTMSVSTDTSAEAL
Method in brief: (§2)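 Whole rat brain membranes (cerebellum removed; 0.3–0.5 mg/mL protein) in 50 mM Tris-HCl pH 7.4 with 2.5 mM EGTA, 5 mM MgCl2 and 0.5 mg/mL fatty-acid-free BSA, 30 °C. Kinetics used 0.6 nM [3H]JWH-018: association over 0–90 min, dissociation started with 10 µM JWH-018 after 60 min. Saturation over 0.5–35 nM. Competitors at 10^-11–10^-5 M, 60 min. Nonspecific binding with 10 µM JWH-018. Filtration onto PEI-soaked GF/B filters; n≥3.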

Cannabinoid receptor [16] = target: T1, Cannabinoid receptor; test: as §1; assay type: cell membranes; method in brief: as §2
[17] = target: T3, Cannabinoid receptor (Rattus norvegicus); test: Displacement of [3H]JWH-018 from CB1R/CB2R in Wistar rat brain membranes assessed as specific binding at 10 uM up to 90 mins by liquid scintillation analysis relative to control; assay type: cell membranes; method in brief: as §2
[18] = target: T3, Cannabinoid receptor (Rattus norvegicus); test: Displacement of [3H]JWH-018 from CB1R/CB2R in Wistar rat brain membranes assessed as pseudo-first order rate constant at 10 uM up to 90 mins by liquid scintillation analysis; assay type: cell membranes; method in brief: as §2
[19] = target: T3, Cannabinoid receptor (Rattus norvegicus); test: Displacement of [3H]JWH-018 from CB1R/CB2R in Wistar rat brain membranes at 10 uM by liquid scintillation analysis relative to control; assay type: cell membranes; method in brief: as §2
Cannabinoid receptor [20] = target: T1, Cannabinoid receptor; test: Displacement of [3H]JWH-018 from CB1R/CB2R in Wistar rat brain membranes assessed as dissociation constant by liquid scintillation analysis; assay type: cell membranes; method in brief: as §2
[21] = target: Delta-type opioid receptor (Rattus norvegicus, UniProt P33533); test: Displacement of [3H]Ile5,6-deltorphin-2 from DOR in Wistar rat brain membranes after 60 mins by liquid scintillation analysis; assay type: cell membranes
Delta-type opioid receptor, sequence (P33533 whole entry): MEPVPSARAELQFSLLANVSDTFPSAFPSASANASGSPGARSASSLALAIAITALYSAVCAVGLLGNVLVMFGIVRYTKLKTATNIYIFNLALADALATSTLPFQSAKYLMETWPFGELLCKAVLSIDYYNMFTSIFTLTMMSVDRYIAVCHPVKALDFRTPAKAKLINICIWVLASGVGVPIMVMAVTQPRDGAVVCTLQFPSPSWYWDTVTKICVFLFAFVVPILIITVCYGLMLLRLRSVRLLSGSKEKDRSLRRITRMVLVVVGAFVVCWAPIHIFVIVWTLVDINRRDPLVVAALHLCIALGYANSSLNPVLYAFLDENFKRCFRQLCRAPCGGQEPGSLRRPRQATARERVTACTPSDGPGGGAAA

[22] = target: T3, Cannabinoid receptor (Rattus norvegicus); test: Displacement of [3H]JWH-018 from CB1R/CB2R in Wistar rat brain membranes assessed as maximum efficacy at 10 uM by liquid scintillation analysis; assay type: cell membranes; method in brief: as §2
Cannabinoid receptor [23] = target: T1, Cannabinoid receptor; test: Agonist activity at CB1R/CB2R in Wistar rat brain membranes after 60 mins by [35S]-GTPgammaS binding assay; assay type: functional, cell membranes
Method in brief: (§3)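 Rat brain membranes (30 µg protein/tube) incubated 60 min at 30 °C with 0.05 nM [35S]GTPγS and ligand at 10^-10–10^-5 M. Buffer: 50 mM Tris-HCl pH 7.4 with 30 µM GDP, 100 mM NaCl, 3 mM MgCl2, 1 mM EGTA. […] Nonspecific binding taken with 10 µM GTPγS; basal set as 100%. Filtration and scintillation counting; n≥3.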

[24] = target: T3, Cannabinoid receptor (Rattus norvegicus); test: Agonist activity at CB1R/CB2R in Wistar rat brain membranes after 60 mins by [35S]-GTPgammaS binding assay relative to control; assay type: functional, cell membranes; method in brief: as §3
[25] = target: Mu-type opioid receptor (Rattus norvegicus) (UniProt P33535); test: Agonist activity at MOR in Wistar rat brain membranes at 10 uM in presence of naloxone after 60 mins by [35S]-GTPgammaS binding assay relative to control; assay type: functional, cell membranes
Mu-type opioid receptor (Rattus norvegicus), sequence (P33535 whole entry): as the sequence (P33535 whole entry) above
Method in brief: (§4)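 Rat brain membranes (30 µg protein/tube) incubated 60 min at 30 °C with 0.05 nM [35S]GTPγS and ligand at 10^-10–10^-5 M. Buffer: 50 mM Tris-HCl pH 7.4 with 30 µM GDP, 100 mM NaCl, 3 mM MgCl2, 1 mM EGTA. Nonspecific binding taken with 10 µM GTPγS; basal set as 100%. Filtration and scintillation counting; n≥3.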

[26] = target: Cannabinoid receptor 1 (Rattus norvegicus) (UniProt P20272); test: Agonist activity at CB1R in Wistar rat brain membranes at 10 uM in presence of rimonabant after 60 mins by [35S]-GTPgammaS binding assay relative to control; assay type: functional, cell membranes; method in brief: as §3
Cannabinoid receptor 1 (Rattus norvegicus), sequence (P20272 whole entry): as the sequence (P20272 whole entry, looked up, one chain of several) above

[27] = target: T4, Cannabinoid receptor 2 (Rattus norvegicus) (UniProt Q9QZN9); test: Agonist activity at CB2R in Wistar rat brain membranes at 10 uM in presence of AM630 after 60 mins by [35S]-GTPgammaS binding assay relative to control; assay type: functional, cell membranes; method in brief: as §3
T4 sequence (whole entry): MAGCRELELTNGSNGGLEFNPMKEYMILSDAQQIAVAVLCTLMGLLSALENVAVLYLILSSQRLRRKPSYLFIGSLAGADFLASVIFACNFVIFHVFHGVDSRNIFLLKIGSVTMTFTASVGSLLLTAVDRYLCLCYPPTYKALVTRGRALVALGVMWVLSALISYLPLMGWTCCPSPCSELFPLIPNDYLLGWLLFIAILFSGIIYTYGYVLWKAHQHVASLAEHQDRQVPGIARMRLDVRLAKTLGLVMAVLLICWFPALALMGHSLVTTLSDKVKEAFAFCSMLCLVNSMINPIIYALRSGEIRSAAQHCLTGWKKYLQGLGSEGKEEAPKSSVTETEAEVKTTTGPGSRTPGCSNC

Rattus norvegicus [28] = organism: Rattus norvegicus; test: Agonist activity at MOR/CB1R/CB2R in Wistar rat brain membranes at 10 uM in presence of naloxone,rimonabant and AM630 after 60 mins by [35S]-GTPgammaS binding assay relative to control; assay type: cell membranes; method in brief: as §3
Mu-type opioid receptor [29] = target: T2, Mu-type opioid receptor; test: Agonist activity at MOR in Wistar rat brain membranes in presence of naloxone after 60 mins by [35S]-GTPgammaS binding assay; assay type: functional, cell membranes; method in brief: as §4
Cannabinoid receptor 1 = Cannabinoid receptor 1 (Rattus norvegicus, UniProt P20272); test: Agonist activity at CB1R in Wistar rat brain membranes in presence of rimonabant after 60 mins by [35S]-GTPgammaS binding assay; assay type: functional, cell membranes; method in brief: as §3
Cannabinoid receptor 1, sequence (P20272 whole entry): as the sequence (P20272 whole entry, looked up, one chain of several) above

Cannabinoid receptor 2 = target: T5, Cannabinoid receptor 2 (Rattus norvegicus, UniProt Q9QZN9); test: Agonist activity at CB2R in Wistar rat brain membranes in presence of AM630 after 60 mins by [35S]-GTPgammaS binding assay; assay type: functional, cell membranes; method in brief: as §3
T5 sequence (Q9QZN9 whole entry): T4 sequence (whole entry)

Mus musculus = test: Antinociceptive activity in CD-1 mouse assessed as increase in thermal latency at 10 mg/kg, iv after 15 to 120 mins by hot plate technique; assay type: functional, organism-based
Method in brief: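 Male CD-1 mice (25 g) given 10 mg/kg i.v. in 10 mL/kg; vehicle saline with 5% DMSO. Hot plate held at 55.0 °C. Latency to paw lick or jump, cut-off 60 s, read at 15–120 min. Baseline is the mean of three pre-test readings. Data given as %MPE; n=6/group.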

Rattus norvegicus [30] = organism: Rattus norvegicus; test: Agonist activity at MOR/CB1R/CB2R in Wistar rat brain membranes after 60 mins by [35S]-GTPgammaS binding assay relative to control; assay type: cell membranes; method in brief: as §3

| Structure (SMILES) | Activity (Rattus norvegicus [1]) | Activity (Rattus norvegicus [2]) | Activity (Rattus norvegicus [3]) | Ki (Cannabinoid receptor [5]) | pKi (Mu-type opioid receptor [6]) | pKi [7] | Ki (Cannabinoid receptor [8]) | pEC50 [9] | Emax (Rattus norvegicus [14]) | pKi [21] | further results |
| --- | --- | --- | --- | --- | --- | --- | --- | --- | --- | --- | --- |
| COc1ccc2c3c1O[C@H]1C(=O)CC[C@@]4(O)[C@@H](C2)N(C)CC[C@]314 [OXYCODONE] | 43 g | 40 g | Active |  |  |  |  |  |  |  | Activity (Rattus norvegicus [4]): Active |
| C[C@@H](NC(=O)[C@@H](N)Cc1ccc(O)cc1)C(=O)NCC(=O)N[C@@H](Cc1ccccc1)C(N)=O |  |  |  | > 10000 nM | 9.10 | 6.76 | > 10000 nM | 6.72 | 157% |  | Activity (Rattus norvegicus [10]): 43 g; Activity (Rattus norvegicus [11]): 40 g; Activity (Rattus norvegicus [12]): Active; pEC50 (Mu-type opioid receptor [13]): 6.81 |
| CCCCCn1cc(C(=O)c2cccc3ccccc23)c2ccccc21 | 41 g | 42 g | Active | 3.4 nM | < 5.00 | < 5.00 | 2.9 nM | 7.16 | 163% | < 5.00 | Kdiss [15]: 0.00175 s⁻¹; Kd(app) (Cannabinoid receptor [16]): 6.5 nM; Activity [17]: 65%; K [18]: 0.124 min⁻¹; Activity [19]: 60%; Kd (Cannabinoid receptor [20]): 3.4 nM; Emax [22]: 1120 fmol/mg; EC50 (Cannabinoid receptor [23]): 36 nM; Emax [24]: 167% |
| COc1ccc2c3c1O[C@H]1/C(=N\OCC(=O)NCCCCCCNC(=O)CCCCCn4cc(C(=O)c5cccc6ccccc56)c5ccccc54)CC[C@@]4(O)[C@@H](C2)N(C)CC[C@]314 | 42 g | 47 g | Active | 34 nM | 7.74 | 6.76 | 12 nM | 6.67 | 147% | 6.58 | Emax [25]: 112%; Emax [26]: 139%; Emax [27]: 122%; Emax (Rattus norvegicus [28]): 100%; pEC50 (Mu-type opioid receptor [29]): 6.40; pEC50 (Cannabinoid receptor 1): 6.34; pEC50 (Cannabinoid receptor 2): 6.47; Activity (Mus musculus): Active; Emax (Rattus norvegicus [30]): 146% |
